In ChEMBL document CHEMBL1125507, “Synthesis and antihistaminic activity of some thiazolidin-4-ones” (J Med Chem, 1992):

Columns and labels:
Format in all cases: functional, tissue-based
Histamine H1 receptor [1] = target: T1, Histamine H1 receptor (Cavia porcellus, UniProt P31389); test: (§1) In vitro for histamine H1 receptor antagonist activity against histamine-induced contractions on isolated guinea pig ileum
Outline: (§2)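 Isolated ileum from guinea pigs of either sex (~250 g), tested with racemates. Percent inhibition is taken against the submaximal contraction to 0.5 μM histamine without drug, with six observations per drug concentration. IC50 is the concentration giving 50% inhibition. pA2 = −log KB by Schild, where KB = B/(x−1) and x is the histamine half-maximal concentration ratio with/without antagonist.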

Histamine H1 receptor [2] = target: T1, Histamine H1 receptor; test: as §1; settings: read-out: pA2 (converted)
Histamine H1 receptor [3] = target: T1, Histamine H1 receptor; test: Compound was tested in vitro for histamine H1-antagonist activity against histamine-induced contractions on isolated guinea pig ileum; outline: as §2

T1 sequence (P31389 whole entry): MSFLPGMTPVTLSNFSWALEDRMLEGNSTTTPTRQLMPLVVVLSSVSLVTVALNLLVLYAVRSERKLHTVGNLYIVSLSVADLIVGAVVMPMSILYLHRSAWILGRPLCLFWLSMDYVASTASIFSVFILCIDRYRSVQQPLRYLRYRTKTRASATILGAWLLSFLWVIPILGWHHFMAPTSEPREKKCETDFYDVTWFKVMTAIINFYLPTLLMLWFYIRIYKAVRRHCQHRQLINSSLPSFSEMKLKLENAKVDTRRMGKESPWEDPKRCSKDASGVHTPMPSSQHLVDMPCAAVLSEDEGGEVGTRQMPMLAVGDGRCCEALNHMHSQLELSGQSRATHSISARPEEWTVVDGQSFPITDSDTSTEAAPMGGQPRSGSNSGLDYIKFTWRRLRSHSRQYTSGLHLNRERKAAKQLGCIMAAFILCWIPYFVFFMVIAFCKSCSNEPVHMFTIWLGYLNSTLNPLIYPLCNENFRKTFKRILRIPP

| Structure (SMILES) | IC50 (Histamine H1 receptor [1]) [nM] | Kb (Histamine H1 receptor [2]) [nM] | IC50 (Histamine H1 receptor [3]) [nM] |
| --- | --- | --- | --- |
| CN(C)CCN1C(=O)CSC1c1ccccc1 (configuration not stated) | > 100000 |  |  |
| CN(C)CCCN1C(=O)CSC1c1cccc(F)c1 (configuration not stated) | 3100 | 398 |  |
| CN(C)CCCN1C(=O)CSC1c1cccc(Cl)c1 (configuration not stated) | 2200 | 631 |  |
| CN(C)CCCN1C(=O)CSC1c1ccc(F)cc1 (configuration not stated) | 24000 | 79.4 |  |
| CC(C)c1ccc(C2SCC(=O)N2CCCN(C)C)cc1 (configuration not stated) | 1000 | 2 |  |
| CN(C)CCCN1C(=O)CSC1c1cccc(Br)c1 (configuration not stated) | 60000 | 398 |  |
| CN(C)CCCN1C(=O)CSC1c1ccc([N+](=O)[O-])cc1 (configuration not stated) | > 100000 | 6310 |  |
| CN(C)CCCN1C(=O)CSC1c1ccc(N)cc1 (configuration not stated) | 40000 | 1000 |  |
| CN(C)CCCN1C(=O)CSC1c1cccc([N+](=O)[O-])c1 (configuration not stated) | > 100000 | 3980 |  |
| CN(C)CCCN1C(=O)CSC1c1ccncc1 (configuration not stated) |  |  | > 100000 |
| CN(C)CCCN1C(=O)CSC1c1ccc(Br)cc1 (configuration not stated) | 2300 | 39.8 |  |
| CN(C)CCCN1C(=O)CSC1c1ccccc1 (configuration not stated) | 20000 | 39.8 |  |
| COc1cccc(C2SCC(=O)N2CCCN(C)C)c1 (configuration not stated) | 25000 | 398 |  |
| Cc1ccc(C2SCC(=O)N2CCCN(C)C)cc1 (configuration not stated) | 1200 | 5.01 |  |
| Cc1cccc(C2SCC(=O)N2CCCN(C)C)c1 (configuration not stated) | 5000 | 20 |  |
| CN(C)CCCN1C(=O)CSC1c1ccc(Cl)cc1 (configuration not stated) | 21000 | 2510 |  |
| COc1ccc(C2SCC(=O)N2CCCN(C)C)cc1 (configuration not stated) | > 100000 | 10000 |  |
